# According to ChEMBL document CHEMBL1821697, “Design and synthesis of brain penetrant selective JNK inhibitors with improved pharmacokinetic properties for the prevention of neurodegeneration” (Bioorg Med Chem Lett, 2011):
# Tests used:
# [1] = Solubility of the compound in Hank's buffered salt solution at 20 mM at pH 7.4 after 1 hr; assay type: physicochemical
# [2] = Oxidative metabolic stability in rat liver microsomes assessed as compound remaining at 1 uM after 30 mins; assay type: ADME, Microsome; conditions: read-out: Stability
# Procedure, shortened: (§1)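 Test compound was incubated with mouse, rat or human liver microsomes for 30 min. The read-out is percent of parent compound remaining.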
# [3] = Oxidative metabolic stability in mouse liver microsomes assessed as compound remaining at 1 uM after 30 mins; assay type: ADME, Microsome; conditions: read-out: Stability; procedure, shortened: as §1
# [4] = AUC in mouse brain at 1 mg/kg, iv; assay type: ADME, organism-based; parameters: dose 1 mg/kg, route intravenous
# Procedure, shortened: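 Mice were dosed intravenously at 1 mg/kg. Brain exposure was expressed as AUC (ng h/mL) alongside the brain/plasma ratio.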
# [5] = Oxidative metabolic stability in human liver microsomes assessed as compound remaining at 1 uM after 30 mins; assay type: ADME, Microsome; conditions: read-out: Stability; procedure, shortened: as §1
# [6] = Apparent permeability from apical to basolateral side of MDCK2 cells at 5 uM after 120 mins by LC/MS/MS method; assay type: ADME, cell-based, Canis lupus familiaris, MDCK-II; conditions: dog, MDCK
# [7] = target: Mitogen-activated protein kinase 8 (Homo sapiens, UniProt P45983); assay: Inhibition of recombinant JNK1 using ser73 of c-jun as substrate preincubated for 15 mins measured after 60 mins by TR-FRET assay
# Procedure, shortened: (§2)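 Recombinant JNK enzyme assay run at 10 µM ATP. IC50 values are means of at least three experiments.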
# [8] = Ratio of drug level in brain to plasma in mouse at 1 mg/kg, iv; assay type: ADME, organism-based; parameters: dose 1 mg/kg, route intravenous; conditions: read-out: BPR
# Procedure, shortened: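 Single intravenous dose of 1 mg/kg in mice. Brain exposure was reported as brain AUC (ng h/mL), together with the brain-to-plasma ratio.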
# [9] = Half life in rat at 1 mg/kg, iv; assay type: ADME, organism-based; parameters: dose 1 mg/kg, route intravenous; conditions: in vivo
# Procedure, shortened: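 Rats were given a single intravenous dose of 1 mg/kg. Half-life is reported in min, together with clearance (mL/h/kg).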
# [10] = tested on: Rattus norvegicus; assay: AUC in rat at 2 mg/kg, po; assay type: ADME, organism-based, Plasma; parameters: dose 2 mg/kg, route oral; conditions: in vivo
# Procedure, shortened: (§3)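 Rats received an oral dose of 2 mg/kg. Plasma AUC is reported in nmol h/mL. Oral bioavailability (F%) was calculated against a 1 mg/kg intravenous dose.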
# [11] = tested on: Rattus norvegicus; assay: Oral bioavailability in rat at 2 mg/kg; assay type: ADME, organism-based; conditions: in vivo; procedure, shortened: as §3
# [12] = target: T1, Mitogen-activated protein kinase 10 (Homo sapiens, UniProt P53779); assay: Inhibition of recombinant JNK3 using ser73 of c-jun as substrate preincubated for 15 mins measured after 60 mins by TR-FRET assay; procedure, shortened: as §2
# [13] = target: T2, Mitogen-activated protein kinase 1 (Homo sapiens, UniProt P28482); assay: Inhibition of recombinant ERK2 using Ser383 of Elk-1 as substrate preincubated for 15 mins measured after 60 mins by TR-FRET assay
# [14] = target: Mitogen-activated protein kinase 9 (Homo sapiens, UniProt P45984); assay: Inhibition of recombinant JNK2 using ser73 of c-jun as substrate preincubated for 15 mins measured after 60 mins by TR-FRET assay; procedure, shortened: as §2
# [15] = tested on: MDR1; assay: Efflux ratio of permeability across MDCK2 expressing MDR1 at 5 uM after 120 mins by LC/MS/MS method; assay type: ADME, Canis lupus familiaris, MDCK-II; conditions: dog, MDCK-MDR1
# [16] = target: Mitogen-activated protein kinase 14 (Homo sapiens, UniProt Q16539); assay: Inhibition of recombinant p38alpha Thr69/71 of ATF-2 as substrate preincubated for 15 mins measured after 60 mins by TR-FRET assay
# [17] = target: PI3-kinase p110-alpha/p85-alpha (Homo sapiens) (UniProt P27986+P42336); assay: Inhibition of PIK3CA/PIK3R1 at 10 uM; assay type: protein-complex assay
# [18] = target: Calcium/calmodulin-dependent protein kinase type II subunit alpha (Homo sapiens) (UniProt Q9UQM7); assay: Inhibition of CAMK2A at 10 uM
# [19] = target: Receptor-type tyrosine-protein kinase FLT3 (Homo sapiens) (UniProt P36888); assay: Inhibition of FLT3 at 10 uM
# [20] = target: Tyrosine-protein kinase ABL1 (Homo sapiens) (UniProt P00519); assay: Inhibition of Abl1 at 10 uM
# [21] = target: T2, Mitogen-activated protein kinase 1; assay: Inhibition of ERK2 at 10 uM
# [22] = target: Dual specificity tyrosine-phosphorylation-regulated kinase 1B (Homo sapiens) (UniProt Q9Y463); assay: Inhibition of DYRK1B at 10 uM
# [23] = target: Serine/threonine-protein kinase PLK3 (Homo sapiens) (UniProt Q9H4B4); assay: Inhibition of PLK3 at 10 uM
# [24] = target: Cyclin-dependent kinase 2/cyclin A (Homo sapiens) (UniProt P24941+P20248+P78396); assay: Inhibition of CDK2/Cyclin A at 10 uM; assay type: protein-complex assay
# [25] = target: T1, Mitogen-activated protein kinase 10; assay: Inhibition of JNK3 at 10 uM using 100 uM of ATP
# [26] = target: Protein-tyrosine kinase 2-beta (Homo sapiens) (UniProt Q14289); assay: Inhibition of PTK2B at 10 uM
# [27] = target: Serine/threonine-protein kinase 3 (Homo sapiens) (UniProt Q13188); assay: Inhibition of STK3 at 10 uM
# [28] = target: Tyrosine-protein kinase JAK1 (Homo sapiens) (UniProt P23458); assay: Inhibition of JAK1 at 10 uM
# [29] = target: Rho-associated protein kinase 2 (Homo sapiens) (UniProt O75116); assay: Inhibition of ROCK2 at 10 uM
# [30] = target: Cyclin-dependent kinase 1/cyclin B1 (Homo sapiens) (UniProt P06493+P14635); assay: Inhibition of CDK1/Cyclin B1 at 10 uM; assay type: protein-complex assay
# [31] = target: Serine/threonine-protein kinase MARK2 (Homo sapiens) (UniProt Q7KZI7); assay: Inhibition of MARK2 at 10 uM
# [32] = target: Insulin receptor (Homo sapiens) (UniProt P06213); assay: Inhibition of INSR at 10 uM
# [33] = target: Glycogen synthase kinase-3 beta (Homo sapiens) (UniProt P49841); assay: Inhibition of GSK3-beta at 10 uM
# [34] = target: cAMP-dependent protein kinase catalytic subunit alpha (Homo sapiens) (UniProt P17612); assay: Inhibition of PRKACA at 10 uM
# [35] = tested on: RAF proto-oncogene serine/threonine-protein kinase (Homo sapiens), P04049 [Y340D,Y341D]; assay: Inhibition of c-Raf Y340D Y341D mutant at 10 uM using 100 uM of ATP
# [36] = target: RAC-alpha serine/threonine-protein kinase (Homo sapiens) (UniProt P31749); assay: Inhibition of AKT1 at 10 uM
# [37] = target: Tyrosine-protein kinase SYK (Homo sapiens) (UniProt P43405); assay: Inhibition of SYK at 10 uM
# [38] = target: Protein kinase C beta type (Homo sapiens) (UniProt P05771); assay: Inhibition of PRKCB1 at 10 uM
# [39] = target: Tyrosine-protein kinase Lck (Homo sapiens) (UniProt P06239); assay: Inhibition of LCK at 10 uM
# [40] = target: Platelet-derived growth factor receptor alpha (Homo sapiens) (UniProt P16234); assay: Inhibition of PDGFRA at 10 uM
# [41] = tested on: Cortical neurone; assay: Neuroprotective activity in human cerebral cortical neurons assessed as reversal of amyloid beta-induced neuronal damage after 2 to 3 days; assay type: functional
# Procedure, shortened: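 Human cortical neurons were exposed to amyloid-β in a neurotoxicity assay. Neuroprotection by the inhibitor was expressed as an EC50.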
# [42] = target: Receptor-interacting serine/threonine-protein kinase 2 (Homo sapiens) (UniProt O43353); assay: Inhibition of RIPK2 at 10 uM
# [43] = target: Serine/threonine-protein kinase PLK2 (Homo sapiens) (UniProt Q9NYY3); assay: Inhibition of PLK2 at 10 uM
# [44] = target: Leucine-rich repeat serine/threonine-protein kinase 2 (Homo sapiens) (UniProt Q5S007); assay: Inhibition of LRRK2 at 10 uM
# [45] = target: Receptor tyrosine-protein kinase erbB-4 (Homo sapiens) (UniProt Q15303); assay: Inhibition of ERBB4 at 10 uM
# [46] = target: Serine/threonine-protein kinase PLK1 (Homo sapiens) (UniProt P53350); assay: Inhibition of PLK1 at 10 uM
# [47] = target: Serine/threonine-protein kinase Chk1 (Homo sapiens) (UniProt O14757); assay: Inhibition of CHEK1 at 10 uM
# [48] = target: Macrophage colony-stimulating factor 1 receptor (Homo sapiens) (UniProt P07333); assay: Inhibition of CSF1R at 10 uM
# [49] = target: Dual specificity protein kinase CLK1 (Homo sapiens) (UniProt P49759); assay: Inhibition of CLK1 at 10 uM
# [50] = target: Serine/threonine-protein kinase PAK 4 (Homo sapiens) (UniProt O96013); assay: Inhibition of PAK4 at 10 uM
# [51] = target: Aurora kinase A (Homo sapiens) (UniProt O14965); assay: Inhibition of AURKA at 10 uM
# [52] = target: Cyclin-dependent kinase 5/CDK5 activator 1 (Homo sapiens) (UniProt Q00535+Q15078); assay: Inhibition of CDK5/P25 at 10 uM; assay type: protein-complex assay
# [53] = target: Proto-oncogene tyrosine-protein kinase receptor Ret (Homo sapiens) (UniProt P07949); assay: Inhibition of RET at 10 uM
# Sequence of Mitogen-activated protein kinase 14 (Q16539 whole entry): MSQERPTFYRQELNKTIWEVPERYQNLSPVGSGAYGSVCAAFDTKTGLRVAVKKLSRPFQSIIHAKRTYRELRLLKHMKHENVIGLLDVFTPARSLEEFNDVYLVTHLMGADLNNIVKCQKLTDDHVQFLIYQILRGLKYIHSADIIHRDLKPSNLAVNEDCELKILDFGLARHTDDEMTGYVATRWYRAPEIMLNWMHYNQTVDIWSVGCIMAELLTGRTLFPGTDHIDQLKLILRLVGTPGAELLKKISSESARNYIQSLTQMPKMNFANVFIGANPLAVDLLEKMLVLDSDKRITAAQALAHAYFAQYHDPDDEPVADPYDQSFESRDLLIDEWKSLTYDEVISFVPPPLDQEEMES
# Sequence of Mitogen-activated protein kinase 9 (P45984 whole entry): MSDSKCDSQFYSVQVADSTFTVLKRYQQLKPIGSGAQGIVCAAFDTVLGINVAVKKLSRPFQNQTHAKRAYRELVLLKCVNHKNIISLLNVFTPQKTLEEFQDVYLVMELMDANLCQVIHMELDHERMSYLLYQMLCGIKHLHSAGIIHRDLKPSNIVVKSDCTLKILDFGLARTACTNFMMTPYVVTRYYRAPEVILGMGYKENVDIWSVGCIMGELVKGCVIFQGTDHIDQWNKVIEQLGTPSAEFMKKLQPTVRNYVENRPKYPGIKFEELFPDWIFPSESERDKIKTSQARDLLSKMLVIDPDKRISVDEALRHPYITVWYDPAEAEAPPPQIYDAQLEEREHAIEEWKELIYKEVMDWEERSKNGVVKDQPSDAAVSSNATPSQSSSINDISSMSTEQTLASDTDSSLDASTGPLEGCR
# Sequence of Mitogen-activated protein kinase 8 (P45983 whole entry): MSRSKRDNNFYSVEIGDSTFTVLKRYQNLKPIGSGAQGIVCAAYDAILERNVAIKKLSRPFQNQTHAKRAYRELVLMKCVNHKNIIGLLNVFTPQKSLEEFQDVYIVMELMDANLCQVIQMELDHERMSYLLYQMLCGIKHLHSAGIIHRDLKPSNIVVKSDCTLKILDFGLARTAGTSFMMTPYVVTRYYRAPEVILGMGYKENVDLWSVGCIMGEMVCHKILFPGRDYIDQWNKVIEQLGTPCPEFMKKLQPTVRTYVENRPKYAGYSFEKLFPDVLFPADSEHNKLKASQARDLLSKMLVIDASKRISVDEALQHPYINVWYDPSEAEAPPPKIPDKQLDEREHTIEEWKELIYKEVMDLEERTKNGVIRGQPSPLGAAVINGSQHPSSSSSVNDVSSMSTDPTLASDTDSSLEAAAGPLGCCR
# T2 sequence (P28482 whole entry): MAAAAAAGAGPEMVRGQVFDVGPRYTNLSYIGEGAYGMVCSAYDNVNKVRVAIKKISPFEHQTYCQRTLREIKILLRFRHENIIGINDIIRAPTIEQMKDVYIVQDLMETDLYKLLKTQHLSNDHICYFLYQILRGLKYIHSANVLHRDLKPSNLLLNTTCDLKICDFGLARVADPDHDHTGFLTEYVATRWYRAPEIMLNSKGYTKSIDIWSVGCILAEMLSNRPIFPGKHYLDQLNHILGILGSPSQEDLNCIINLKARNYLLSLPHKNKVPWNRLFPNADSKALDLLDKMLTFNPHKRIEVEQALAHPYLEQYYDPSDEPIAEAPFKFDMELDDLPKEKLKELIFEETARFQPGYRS
# T1 sequence (P53779 whole entry): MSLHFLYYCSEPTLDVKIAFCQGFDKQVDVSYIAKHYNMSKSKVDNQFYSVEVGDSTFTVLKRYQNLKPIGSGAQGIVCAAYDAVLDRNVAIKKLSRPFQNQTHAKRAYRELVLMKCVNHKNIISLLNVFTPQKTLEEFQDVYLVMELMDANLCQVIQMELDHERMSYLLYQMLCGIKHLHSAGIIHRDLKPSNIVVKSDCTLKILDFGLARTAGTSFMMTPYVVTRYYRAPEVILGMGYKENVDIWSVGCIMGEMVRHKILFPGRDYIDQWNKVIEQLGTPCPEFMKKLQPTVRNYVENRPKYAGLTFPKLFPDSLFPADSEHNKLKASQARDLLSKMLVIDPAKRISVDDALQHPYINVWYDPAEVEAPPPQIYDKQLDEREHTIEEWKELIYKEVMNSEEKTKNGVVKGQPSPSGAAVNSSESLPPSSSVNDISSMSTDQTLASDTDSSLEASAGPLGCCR
# Sequence of Insulin receptor (Homo sapiens) (P06213 28-758 limits assumed): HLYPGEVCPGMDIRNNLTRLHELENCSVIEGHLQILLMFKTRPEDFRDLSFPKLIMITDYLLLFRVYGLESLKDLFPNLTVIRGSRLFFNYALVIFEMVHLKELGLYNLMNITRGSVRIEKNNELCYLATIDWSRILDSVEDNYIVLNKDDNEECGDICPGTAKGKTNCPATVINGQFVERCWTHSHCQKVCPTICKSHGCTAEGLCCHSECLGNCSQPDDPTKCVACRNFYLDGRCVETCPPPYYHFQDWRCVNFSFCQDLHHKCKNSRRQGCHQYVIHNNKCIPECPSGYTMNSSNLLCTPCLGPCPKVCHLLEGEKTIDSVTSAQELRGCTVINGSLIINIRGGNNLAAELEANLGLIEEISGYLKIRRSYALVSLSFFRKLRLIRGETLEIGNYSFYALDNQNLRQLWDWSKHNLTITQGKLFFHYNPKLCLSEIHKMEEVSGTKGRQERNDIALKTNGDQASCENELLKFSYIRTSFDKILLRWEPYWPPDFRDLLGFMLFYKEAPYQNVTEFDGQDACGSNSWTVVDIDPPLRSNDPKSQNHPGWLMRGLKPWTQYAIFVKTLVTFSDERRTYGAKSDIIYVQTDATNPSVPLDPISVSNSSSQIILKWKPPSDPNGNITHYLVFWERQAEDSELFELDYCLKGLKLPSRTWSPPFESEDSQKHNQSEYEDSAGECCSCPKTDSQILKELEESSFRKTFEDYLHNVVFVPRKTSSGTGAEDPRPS
# Sequence of Insulin receptor (Homo sapiens) (P06213 763-1382 limits assumed): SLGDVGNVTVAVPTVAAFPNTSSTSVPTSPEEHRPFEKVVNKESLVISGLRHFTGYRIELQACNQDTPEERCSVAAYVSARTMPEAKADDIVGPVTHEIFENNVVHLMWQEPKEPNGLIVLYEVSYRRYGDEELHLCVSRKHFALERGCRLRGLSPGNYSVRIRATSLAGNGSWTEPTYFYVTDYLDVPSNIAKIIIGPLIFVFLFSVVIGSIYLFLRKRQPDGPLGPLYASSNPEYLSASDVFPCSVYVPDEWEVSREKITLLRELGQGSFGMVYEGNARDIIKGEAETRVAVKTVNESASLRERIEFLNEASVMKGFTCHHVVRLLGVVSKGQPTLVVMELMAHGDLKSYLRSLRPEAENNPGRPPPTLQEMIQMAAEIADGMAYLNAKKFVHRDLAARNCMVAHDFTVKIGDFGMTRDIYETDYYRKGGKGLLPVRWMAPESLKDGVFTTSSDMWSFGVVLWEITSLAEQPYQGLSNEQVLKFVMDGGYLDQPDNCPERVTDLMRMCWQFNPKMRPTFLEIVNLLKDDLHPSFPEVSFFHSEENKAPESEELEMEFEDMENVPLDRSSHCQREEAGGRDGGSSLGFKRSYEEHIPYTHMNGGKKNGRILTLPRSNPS
# Sequence of Protein kinase C beta type (Homo sapiens) (P05771 2-671 limits assumed): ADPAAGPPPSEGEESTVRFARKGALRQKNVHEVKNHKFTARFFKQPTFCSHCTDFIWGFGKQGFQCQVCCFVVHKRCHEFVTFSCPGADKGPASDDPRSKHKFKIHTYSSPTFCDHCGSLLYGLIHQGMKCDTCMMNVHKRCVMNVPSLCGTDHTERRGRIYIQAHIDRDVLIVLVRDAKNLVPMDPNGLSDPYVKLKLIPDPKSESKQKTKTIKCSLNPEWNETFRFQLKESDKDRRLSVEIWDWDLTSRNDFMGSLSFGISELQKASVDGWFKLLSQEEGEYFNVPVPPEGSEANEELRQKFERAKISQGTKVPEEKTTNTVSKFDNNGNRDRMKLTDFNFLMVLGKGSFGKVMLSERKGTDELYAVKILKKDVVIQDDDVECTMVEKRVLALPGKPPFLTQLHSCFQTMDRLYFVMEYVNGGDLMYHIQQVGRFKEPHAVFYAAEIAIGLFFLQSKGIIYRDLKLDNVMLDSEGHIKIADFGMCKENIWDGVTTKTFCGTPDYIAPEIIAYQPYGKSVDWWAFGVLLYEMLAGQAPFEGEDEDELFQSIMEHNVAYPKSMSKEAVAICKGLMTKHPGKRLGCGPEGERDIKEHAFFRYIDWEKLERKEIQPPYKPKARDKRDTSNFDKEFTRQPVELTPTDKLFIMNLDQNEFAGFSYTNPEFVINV
# Sequence of Serine/threonine-protein kinase PAK 4 (Homo sapiens) (O96013 whole entry, looked up): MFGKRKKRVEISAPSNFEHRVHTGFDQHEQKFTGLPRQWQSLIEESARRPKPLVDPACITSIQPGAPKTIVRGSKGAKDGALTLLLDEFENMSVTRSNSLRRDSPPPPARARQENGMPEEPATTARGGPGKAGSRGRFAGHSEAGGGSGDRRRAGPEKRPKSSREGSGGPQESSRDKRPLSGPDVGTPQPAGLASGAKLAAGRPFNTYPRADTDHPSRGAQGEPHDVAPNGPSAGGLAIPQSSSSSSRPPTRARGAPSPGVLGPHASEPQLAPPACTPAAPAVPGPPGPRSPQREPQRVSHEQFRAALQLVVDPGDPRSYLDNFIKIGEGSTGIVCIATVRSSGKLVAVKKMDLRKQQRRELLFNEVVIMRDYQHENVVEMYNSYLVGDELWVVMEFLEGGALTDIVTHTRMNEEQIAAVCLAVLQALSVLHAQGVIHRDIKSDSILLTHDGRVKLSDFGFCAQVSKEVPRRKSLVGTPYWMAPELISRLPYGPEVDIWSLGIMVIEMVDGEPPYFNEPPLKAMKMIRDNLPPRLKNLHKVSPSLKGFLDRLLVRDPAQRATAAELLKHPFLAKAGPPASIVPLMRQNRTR
smiles,measurement,setting,value
N#Cc1csc(NC(=O)CN2C(=O)CCc3ccccc32)c1-c1ncn[nH]1,"solubility at 1 h, 20000 µM",[1],95 µM
same,"remaining at 0.5 h, 1 µM",[2],0%
O=C(CN1C(=O)CCc2ncccc21)Nc1scc(Br)c1-c1ncn[nH]1,"remaining at 0.5 h, 1 µM",[3],55%
same,AUC,[4],35 ng·h/mL
same,"remaining at 0.5 h, 1 µM",[5],83%
same,"Papp A→B at 2 h, 5 µM",[6],36.8 ×10⁻⁶ cm/s
same,IC50,[7],9 nM
same,Kp,[8],0.24
same,half-life,[9],2.5 min
same,AUC,[10],2720 ng·h/mL
same,F,[11],91%
same,IC50,[12],14 nM
same,IC50,[13],> 500 nM
same,IC50,[14],32 nM
same,"efflux ratio at 2 h, 5 µM",[15],1.8
same,IC50,[16],> 50000 nM
same,"remaining at 0.5 h, 1 µM",[2],50%
O=C(Cc1cccc2cnccc12)Nc1scc(Cl)c1-c1ncn[nH]1,AUC,[4],88 ng·h/mL
same,"solubility at 1 h, 20000 µM",[1],25 µM
same,Kp,[8],0.4
same,"remaining at 0.5 h, 1 µM",[2],9%
O=C(Cn1c(=O)ccc2cc(F)c(F)cc21)Nc1scc(Br)c1-c1ncn[nH]1,"remaining at 0.5 h, 1 µM",[3],14%
same,AUC,[4],160 ng·h/mL
same,"remaining at 0.5 h, 1 µM",[5],38%
same,"Papp A→B at 2 h, 5 µM",[6],8.31 ×10⁻⁶ cm/s
same,IC50,[7],3 nM
same,Kp,[8],1.4
same,half-life,[9],2.3 min
same,AUC,[10],571 ng·h/mL
same,F,[11],40%
same,IC50,[12],5 nM
same,IC50,[13],> 50000 nM
same,IC50,[14],15 nM
same,"efflux ratio at 2 h, 5 µM",[15],0.68
same,IC50,[16],> 50000 nM
same,"remaining at 0.5 h, 1 µM",[2],9%
O=C(Cn1c(=O)ccc2cc(C(F)(F)F)ccc21)Nc1scc(Br)c1-c1ncn[nH]1,"remaining at 0.5 h, 1 µM",[3],58%
same,AUC,[4],235 ng·h/mL
same,inhibition,[17],6%
same,inhibition,[18],4%
same,"remaining at 0.5 h, 1 µM",[5],67%
same,inhibition,[19],7%
same,inhibition,[20],0%
same,inhibition,[21],-2%
same,inhibition,[22],11%
same,inhibition,[23],-8%
same,inhibition,[24],2%
same,inhibition,[25],96%
same,inhibition,[26],-5%
same,inhibition,[27],4%
same,"Papp A→B at 2 h, 5 µM",[6],3.62 ×10⁻⁶ cm/s
same,IC50,[7],2 nM
same,Kp,[8],0.7
same,inhibition,[28],0%
same,inhibition,[29],11%
same,half-life,[9],4.6 min
same,inhibition,[30],1%
same,inhibition,[31],4%
same,AUC,[10],1310 ng·h/mL
same,inhibition,[32],-3%
same,inhibition,[33],5%
same,inhibition,[34],0%
same,inhibition,[35],10%
same,inhibition,[36],2%
same,inhibition,[37],15%
same,inhibition,[38],4%
same,inhibition,[39],8%
same,inhibition,[40],0%
same,EC50,[41],2900 nM
same,F,[11],34%
same,inhibition,[42],-7%
same,inhibition,[43],10%
same,inhibition,[44],13%
same,inhibition,[45],-2%
same,inhibition,[46],3%
same,IC50,[12],9 nM
same,IC50,[13],> 50000 nM
same,inhibition,[47],10%
same,IC50,[14],5 nM
same,"efflux ratio at 2 h, 5 µM",[15],0.61
same,inhibition,[48],-2%
same,IC50,[16],> 50000 nM
same,inhibition,[49],5%
same,"remaining at 0.5 h, 1 µM",[2],35%
same,inhibition,[50],3%
same,inhibition,[51],5%
same,inhibition,[52],2%
same,inhibition,[53],4%
